An excerpt weighted towards active compounds, which were near 1.4% of everything screened.
CAL PDZ FP-1: blocks peptide binding to the human CAL PDZ domain; Q9HD26; purified CAL PDZ, TMR-peptide fluorescence polarization, 1 h; inhibition, % at 24.9 µM; 0.92% of 300,000 active; AID 602252;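 active = mean inhibition of at least 30% with at least half of replicates also reaching 30%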;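 note: 0% = DMSO neutral control and 100% = excess unlabeled competitor peptide PRC23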
DYRK1A inh: Dyrk1A (rat) kinase inhibition; Q63470; inhibition, % at 12.5 µM; AID 504441; 0.43% of 310,000 active; ADP-Glo luminescence, NFATc1 peptide; in the data active = inhibition above about 50%;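 note: plate controls were vehicle with enzyme for no effect and no enzyme for full effect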
ARNT-TACC3 inh: disrupts binding between human ARNT and TACC3; inhibition, % at 9.99 µM; AlphaScreen His-ARNT PAS-B/GST-TACC3 binding, luminescence; TACC3 fragment carries E629A point mutation; AID 623870; 0.66% of 390,000 active;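 active = mean inhibition of replicates at least 50% and at least half of replicates each reaching 50%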;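 note: 0% = complete ARNT plus TACC3 wells and 100% = ARNT alone without TACC3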
CAL PDZ FP-2: inhibitors of human CAL PDZ peptide binding; Q9HD26; purified CAL PDZ, TMR-peptide fluorescence polarization, 1 h; inhibition, % at 20 µM; 0.02% of 330,000 active; AID 504414;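 active = highest replicate inhibition of at least 40%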;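 note: plate controls were DMSO neutral control wells for no effect and unlabeled competitor peptide control wells for full effect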
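Read-out basis: mP drop reported as inhibition | Assay system: Tagged CAL PDZ protein CerCALP, purified | Benchmarks: Unlabelled peptide for full inhibition, DMSO wells as neutral | Schedule: 1 h incubation at room temperature before polarization reading | Buffer or medium: Sodium phosphate/NaCl buffer pH 7.4 with TCEP, IgG, Thesit | Doses: Single point, 20 µM | Measured by: Fluorescence polarization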
Numbers without * were called inactive; . = no result shown; + = active, no number.

SMILES	CAL PDZ FP-1	DYRK1A inh	ARNT-TACC3 inh	CAL PDZ FP-2
O=C(Nc1nccs1)c1ccccc1N=Cc1ccccc1	59*	6	-10	6
Cc1occc1C(=O)N/N=C/C=C\c1ccccc1[N+](=O)[O-]	1	0	.	0
CO[C@@H]1CN(C)C(=O)c2ccc(NS(=O)(=O)c3ccccc3)cc2OC[C@H](C)NC[C@H]1C	.	.	-4	.
CO[C@H]1CN(C)C(=O)c2ccc(NC(=O)C3CC3)cc2OC[C@H](C)N(CC2CCCC2)C[C@H]1C	.	.	-5	.
O=C(Nc1ccc(N2CCCCCC2)cc1)c1cccc(S(=O)(=O)N2CCOCC2)c1	36*	.	.	0
CN=c1scc(-c2ccccc2F)n1/N=C/c1ccc(O)c(O)c1O	-2	19	53*	11
C[C@H](CO)N1C[C@H](C)[C@H](CN(C)C(=O)Nc2cccc3ccccc23)Oc2ncc(/C=C/c3ccccc3)cc2C1=O	.	.	15	.
Cc1c(NC(=S)N/N=C/c2ccc([N+](=O)[O-])cc2O)c(=O)n(-c2ccccc2)n1C	0	2	61*	-3
CO[C@H]1CN(C)C(=O)c2cc(NS(C)(=O)=O)ccc2OC[C@@H](C)N(C(=O)C2CCCC2)C[C@@H]1C	.	.	-13	.
COc1cc(/C=N/Nc2ccc(Cl)c(C(=O)O)c2)ccc1OC(=O)c1ccccc1F	42*	1	10	-1
CC(=O)c1ccccc1NC(=O)COC(=O)CN1C(=O)C2CCCCC2C1=O (configuration not stated)	40*	-5	2	-1
O=C1CS/C(=N\N=C\c2ccco2)N1c1ccccc1	5	-2	2	0
Nc1ncnc2c1C(c1ccccc1)c1c(ccc3ccccc13)O2 (configuration not stated)	-5	21	-9	62*
C[C@@H]1CN([C@@H](C)CO)C(=O)Cc2cc(NS(=O)(=O)c3ccc(F)cc3)ccc2O[C@@H]1CN(C)C(=O)Nc1cccc2ccccc12	.	.	-9	.
CC(C)=C(NC(=O)c1ccccc1)C(=O)NCCc1nc2ccccc2[nH]1	38*	8	1	0
COc1ccc(CNC(=O)C[C@H]2C[C@H](C(=O)N3CCOCC3)[C@@]3(CCC4CCCC4)c4[nH]c5cc(CCC(=O)N(C)C)ccc5c4CCN3C2=O)cc1OC	51*	6	3	0
O=C(c1ccccn1)N1CC=C(c2ccccc2)CC1	194*	5	3	-1
O=C(Nc1ccc(C(F)(F)F)cc1)N[C@@H]1C=C[C@@H](CC(=O)N2CCCCC2)O[C@H]1CO	.	.	46*	.
CCOc1ccccc1-n1c(SCC(=O)N(CC)CC)nnc1-c1ccccn1	.	3	14	0
COCCNC(=O)C[C@H]1C=C[C@H](NC(=O)NC2CCCCC2)[C@@H](CO)O1	.	.	3	.
CC(C)CN(C(=O)CSc1nncn1-c1ccccc1)c1c(N)n(CC(C)C)c(=O)[nH]c1=O	2	-5	0	-1
Cc1ccc(C(=O)N/C(=C\c2ccco2)C(=O)NCCCn2ccnc2)cc1	-7	10	98*	1
COc1cccc(/C=N/NC(=O)Cn2ccnc2C)c1	1	0	.	-1
CC(C)C(=O)Nc1ccc2c(c1)C(=O)N(C)[C@@H]1CC[C@@H](CC(=O)O)O[C@H]1CO2	.	.	-10	.
COC(=O)c1ccc(CN2C(=O)c3ccccc3S2(=O)=O)cc1	55*	0	-3	.
SMILES	CAL PDZ FP-1	DYRK1A inh	ARNT-TACC3 inh	CAL PDZ FP-2
C[C@@H]1CN([C@H](C)CO)C(=O)c2cc(C#CC3(O)CCCC3)cnc2O[C@H]1CN(C)S(C)(=O)=O	.	.	-8	.
COc1ccc(C(CNC(=O)c2ccc(NS(=O)(=O)c3ccc(F)c(C)c3)cc2)N2CCCC2)cc1 (configuration not stated)	55*	-2	3	-3
CCC(=O)N[C@H]1C=C[C@@H](CC(=O)NCc2cc(F)cc(F)c2)O[C@@H]1CO	.	.	-6	.
OC(c1ccccn1)(c1ccccn1)c1ccccn1	-2	-7	75*	-3
CSc1ccccc1NC(=O)CN(C)CC(=O)Nc1ccc(S(=O)(=O)N2CCCC2)cc1	48*	.	-6	0
O=C(CCS(=O)(=O)c1ccccc1)Nc1nc(-c2ccccn2)cs1	1	9	65*	-1
CO[C@@H]1CN(C)C(=O)c2ccc(NC(=O)C3CCC3)cc2OC[C@@H](C)N(S(=O)(=O)c2ccc(Cl)cc2)C[C@H]1C	.	.	-5	.
Cc1c(N=Nc2ccc(O)cc2)c(=O)n(-c2ccccc2)n1C	2	4	14	0
Cc1ccc(S(=O)(=O)N(C)C)cc1NC(=O)CSc1ncn[nH]1	34*	0	1	-1
C[C@@H]1CN([C@H](C)CO)C(=O)c2cccc(NS(=O)(=O)c3ccccc3)c2O[C@H]1CN(C)C(=O)Nc1ccc(F)cc1	.	.	4	.
O=C1C2C3CCC(C3)C2C(=O)N1c1ccc2ccccc2c1 (configuration not stated)	62*	0	-13	-1
COc1ccccc1S(=O)(=O)N[C@@H]1C=C[C@@H](CC(=O)N2CCN(C)CC2)O[C@@H]1CO	.	.	8	.
COc1ccc(C(=O)NC(=S)NCc2ccc(-c3nc4ccccc4o3)cc2)cc1OC	-4	.	0	-2
CCCCCN1CSC(=S)N(Cc2ccccc2)C1	46*	4	1	0
COc1cc2[nH]c(=S)nc(NCc3ccccc3)c2cc1OC	-2	2	41	0
Cc1cccc(-c2nc3ccccc3c3nncn23)c1	.	58*	-24	-6
CCC(C)Oc1cc(-c2ccnc(Nc3cccc(Cl)c3)n2)ccn1 (configuration not stated)	-2	7	.	-1
COc1ccc(C(C)(C)C)cc1NC(=O)COC(=O)CN1C(=O)NC2(CCCCC2C)C1=O (configuration not stated)	52*	-3	2	0
O=[N+]([O-])c1ccc(O)c(/C=N/Nc2nn[nH]n2)c1	-5	8	67*	0
CC(=O)NC(c1cc(Cl)c2cccnc2c1O)C1CC1 (configuration not stated)	-6	-11	69*	-2
O=C(CCC(=O)c1ccccc1)Nc1ccccc1OC(F)F	33*	-3	-7	-1
COc1cc(-c2cc(C(=O)Nc3ccc(O)cc3)c3ccccc3n2)cc(OC)c1OC	2	-1	-3	0
CCNc1nc(OC)nc(N(OC)S(=O)(=O)c2ccc(C)cc2)n1	74*	-3	-34	.
O=C(Nc1ccc(C(=O)N2CCCCC2)cc1)C1CC1	42*	-2	20	0
CCOC(=O)CNC(=O)CSc1nnc(Cn2cnc3ccccc32)n1C	+	4	0	-1
Nc1nc(-c2ccc(Cl)cc2)nn1C(=O)c1ccco1	-1	2	-7	0
COc1ccc(C(N)c2nccc3cc(OC)c(OC)cc23)cc1OC (configuration not stated)	2	14	72*	-1
Cc1ccc(CNC(=O)c2ccc(N3CCC4(CC3)CC(c3ccccc3)=NO4)c(NC(=O)c3c(Cl)cccc3Cl)c2)cc1	51*	.	-6	1
